# Measured values: ChEMBL document CHEMBL1649392, “Synthesis of substituted 3-amino-N-phenyl-1H-indazole-1-carboxamides endowed with antiproliferative activity” (Eur J Med Chem, 2011)
# Experiments:
# Assay type in all cases: functional
# SN12C = assay: Antiproliferative activity against human SN12C cells after 48 hrs by sulforhodamine B assay
# In short: (§1)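 NCI 60-cell-line panel covering nine cancer types (leukemia, non-small cell lung, colon, CNS, melanoma, ovarian, renal, prostate, breast). Compounds were first tested at a single dose, then in a five-dose screen (series starting 0.01, 0.1 …) if they met NCI threshold criteria. Reported per line: GI50 (molar concentration inhibiting 50% net growth), TGI (total growth inhibition) and LC50 (50% net cell death).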
# A549 = assay: Antiproliferative activity against human A549 cells after 48 hrs by sulforhodamine B assay; conditions: A549, 48 h; in short: as §1
# 786-0 = assay: Antiproliferative activity against human 786-0 cells after 48 hrs by sulforhodamine B assay; conditions: 786-0, 48 h; in short: as §1
# SNB-19 = assay: Antiproliferative activity against human SNB19 cells after 48 hrs by sulforhodamine B assay; conditions: SNB-19, 48 h; in short: as §1
# [1] = Antiproliferative activity against human […] cells after 48 hrs by sulforhodamine B assay; in short: as §1
# OVCAR-4 = assay: Antiproliferative activity against human OVCAR4 cells after 48 hrs by sulforhodamine B assay; conditions: OVCAR-4, 48 h; in short: as §1
# HCT-116 = assay: Antiproliferative activity against human HCT116 cells after 48 hrs by sulforhodamine B assay; conditions: HCT-116, 48 h; in short: as §1
# HCT-15 = assay: Antiproliferative activity against human HCT15 cells after 48 hrs by sulforhodamine B assay; conditions: HCT-15, 48 h; in short: as §1
# SK-MEL-2 = assay: Antiproliferative activity against human SK-MEL-2 cells after 48 hrs by sulforhodamine B assay; conditions: SK-MEL-2, 48 h; in short: as §1
# SF-268 = assay: Antiproliferative activity against human SF268 cells after 48 hrs by sulforhodamine B assay; conditions: SF-268, 48 h; in short: as §1
# OVCAR-8 = assay: Antiproliferative activity against human OVCAR8 cells after 48 hrs by sulforhodamine B assay; conditions: OVCAR-8, 48 h; in short: as §1
# SF-539 = assay: Antiproliferative activity against human SF539 cells after 48 hrs by sulforhodamine B assay; conditions: SF-539, 48 h, read-out: LC50 (the source's name); in short: as §1
# NCI-H460 = assay: Antiproliferative activity against human NCI-H460 cells after 48 hrs by sulforhodamine B assay; conditions: NCI-H460, 48 h; in short: as §1
# HOP-62 = assay: Antiproliferative activity against human HOP62 cells after 48 hrs by sulforhodamine B assay; conditions: HOP-62, 48 h; in short: as §1
# OVCAR-3 = assay: Antiproliferative activity against human OVCAR3 cells after 48 hrs by sulforhodamine B assay; conditions: OVCAR-3, 48 h; in short: as §1
# CAKI-1 = assay: Antiproliferative activity against human Caki1 cells after 48 hrs by sulforhodamine B assay; conditions: CAKI-1, 48 h; in short: as §1
# SW-620 = assay: Antiproliferative activity against human SW620 cells after 48 hrs by sulforhodamine B assay; conditions: SW-620, 48 h
# In short: (§2)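 NCI 60-cell-line panel screen: single dose 10 µM first, then 5-dose testing (0.01, 0.1, … molar series). For each line, GI50 is the molar concentration giving 50% inhibition of net cell growth, TGI gives total inhibition of net growth, and LC50 gives 50% net cell death. Method follows the NCI DTP protocol.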
# NCI-H226 = assay: Antiproliferative activity against human NCI-H226 cells after 48 hrs by sulforhodamine B assay; conditions: NCI-H226, 48 h; in short: as §1
# OVCAR-5 = assay: Antiproliferative activity against human OVCAR5 cells after 48 hrs by sulforhodamine B assay; conditions: OVCAR-5, 48 h; in short: as §1
# [2] = Antiproliferative activity against human Hs 578T cells after 48 hrs by sulforhodamine B assay; in short: as §1
# NCI-H23 = assay: Antiproliferative activity against human NCI-H23 cells after 48 hrs by sulforhodamine B assay; conditions: NCI-H23, 48 h; in short: as §1
# IGROV-1 = assay: Antiproliferative activity against human IGROV1 cells after 48 hrs by sulforhodamine B assay; conditions: IGROV-1, 48 h; in short: as §1
# MOLT-4 = assay: Antiproliferative activity against human MOLT4 cells after 48 hrs by sulforhodamine B assay; conditions: MOLT-4, 48 h, read-out: LC50 (the source's name); in short: as §1
# K562 = assay: Antiproliferative activity against human K562 cells after 48 hrs by sulforhodamine B assay; conditions: K562, 48 h; in short: as §1
# UACC-62 = assay: Antiproliferative activity against human UACC62 cells after 48 hrs by sulforhodamine B assay; conditions: UACC-62, 48 h; in short: as §2
# SK-OV-3 = assay: Antiproliferative activity against human SKOV3 cells after 48 hrs by sulforhodamine B assay; conditions: SK-OV-3, 48 h; in short: as §1
# M14 = assay: Antiproliferative activity against human M14 cells after 48 hrs by sulforhodamine B assay; conditions: M14, 48 h; in short: as §1
# EKVX = assay: Antiproliferative activity against human EKVX cells after 48 hrs by sulforhodamine B assay; in short: as §1
# UACC-257 = assay: Antiproliferative activity against human UACC257 cells after 48 hrs by sulforhodamine B assay; conditions: UACC-257, 48 h; in short: as §2
# COLO 205 = assay: Antiproliferative activity against human COLO205 cells after 48 hrs by sulforhodamine B assay; conditions: COLO 205, 48 h; in short: as §1
# PC-3 = assay: Antiproliferative activity against human PC3 cells after 48 hrs by sulforhodamine B assay; conditions: PC-3, 48 h; in short: as §1
# [3] = read-out: LC50 (the source's name)
smiles,measurement,setting,value
Nc1nn(C(=O)Nc2ccc(Cc3ccccc3)cc2)c2ccccc12,TGI,SN12C,28 µM
same,CC50,SN12C; [3],60.6 µM
same,TGI,A549,48.6 µM
same,CC50,A549; [3],> 100 µM
same,TGI,786-0,26.2 µM
same,CC50,786-0; [3],92.7 µM
same,TGI,SNB-19,> 100 µM
same,CC50,SNB-19; [3],> 100 µM
same,GI50,[1],1.86 µM
same,TGI,[1],25.8 µM
same,CC50,[1]; [3],84 µM
same,TGI,OVCAR-4,40.4 µM
same,CC50,OVCAR-4; [3],> 100 µM
same,LC50 (concentration causing 50% net cell death),HCT-116,> 100 µM
same,TGI,HCT-116,> 100 µM
same,LC50 (concentration causing 50% net cell death),HCT-15,> 100 µM
same,TGI,HCT-15,> 100 µM
same,TGI,SK-MEL-2,> 100 µM
same,CC50,SK-MEL-2; [3],> 100 µM
same,TGI,SF-268,32.3 µM
same,CC50,SF-268; [3],> 100 µM
same,TGI,OVCAR-8,63.9 µM
same,CC50,OVCAR-8; [3],> 100 µM
same,CC50,SF-539,> 100 µM
same,TGI,NCI-H460,13 µM
same,LC50 (concentration causing 50% net cell death),HOP-62,> 100 µM
same,TGI,HOP-62,46.5 µM
same,TGI,OVCAR-3,63.1 µM
same,CC50,OVCAR-3; [3],> 100 µM
same,TGI,CAKI-1,58 µM
same,CC50,CAKI-1; [3],> 100 µM
same,TGI,SW-620,41.5 µM
same,CC50,SW-620; [3],> 100 µM
same,TGI,NCI-H226,58.2 µM
same,CC50,NCI-H226; [3],> 100 µM
same,TGI,OVCAR-5,> 100 µM
same,CC50,OVCAR-5; [3],> 100 µM
same,TGI,[2],71.8 µM
same,CC50,[2]; [3],> 100 µM
same,TGI,NCI-H23,83.5 µM
same,CC50,NCI-H23; [3],> 100 µM
same,TGI,IGROV-1,48.8 µM
same,CC50,IGROV-1; [3],> 100 µM
same,CC50,MOLT-4,> 100 µM
same,GI50,K562,1.2 µM
same,LC50 (concentration causing 50% net cell death),K562,> 100 µM
same,TGI,UACC-62,> 100 µM
same,CC50,UACC-62; [3],> 100 µM
same,TGI,SK-OV-3,> 100 µM
same,CC50,SK-OV-3; [3],> 100 µM
same,TGI,M14,> 100 µM
same,CC50,M14; [3],> 100 µM
same,TGI,EKVX,92 µM
same,CC50,EKVX; [3],> 100 µM
same,GI50,UACC-257,10 µM
same,TGI,UACC-257,50.9 µM
same,CC50,UACC-257; [3],> 100 µM
same,LC50 (concentration causing 50% net cell death),COLO 205,> 100 µM
same,TGI,COLO 205,37.7 µM
same,TGI,PC-3,51.1 µM
same,CC50,PC-3; [3],> 100 µM
